For orientation: IC50 means the concentration that gives 50% inhibition.

The source made the active and inactive calls. No cut-off for these calls is given here.

The target of one assay is T1, 15-hydroxyprostaglandin dehydrogenase [NAD(+)] (Homo sapiens) (UniProt P15428).
T1 sequence (whole entry): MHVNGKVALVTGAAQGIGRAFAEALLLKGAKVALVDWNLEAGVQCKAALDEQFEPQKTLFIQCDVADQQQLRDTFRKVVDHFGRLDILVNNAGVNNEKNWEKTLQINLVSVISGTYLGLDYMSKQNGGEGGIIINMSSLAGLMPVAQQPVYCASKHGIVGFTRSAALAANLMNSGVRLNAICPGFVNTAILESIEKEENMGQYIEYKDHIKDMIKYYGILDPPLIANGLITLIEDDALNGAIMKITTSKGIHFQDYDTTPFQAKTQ
Briefly: Inhibition of 15-PGDH in IL-1beta-stimulated human A549 cells assessed as increase in PGE2 level at 5 uM after 12 hrs by enzyme immunoassay relative to control.
Details: not given
As to `O=C1N=C(O)S/C1=C\c1ccc(OCCc2ccccc2)c(Cl)c1`, the fold change (FC) was determined as 5.

The next assay concerns HaCaT. In words: Wound healing activity in scratch made human HaCaT cells at 5 uM after 48 hrs by inverted microscopic analysis relative to control. The class given is functional, cell-based.
Details: not given
The essentials: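 HaCaT cells plated at ca. 5×10^5 per well in DMEM with 10% FBS and 10 µg/mL mitomycin, 37 °C, 5% CO₂, grown to ca. 80% confluence. Monolayer scratched with a 200 µL pipette tip, then incubated with 5 µM test agent; 1 ng TGF-β1 as positive control. Wound width imaged by inverted microscope at wounding and after 48 h, compared with untreated control.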
As to `O=C1N=C(O)S/C1=C\c1ccc(OCCc2ccccc2)c(Cl)c1`, the result was Active.

In the next assay the target is T2, 15-hydroxyprostaglandin dehydrogenase [NAD(+)] (Homo sapiens, UniProt P15428).
T2 sequence (P15428 whole entry): T1 sequence (whole entry)
Briefly: Inhibition of human GST-fused 15-PGDH expressed in Escherichia coli BL21 using PGE2 as substrate assessed as formation of NADH by fluorescence spectrophotometric analysis.
Details: not given
Put shortly: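 GST-tagged 15-PGDH from pGEX-2T in E. coli BL-21 LysS, IPTG-induced 12 h at 25 °C, glutathione-Sepharose purified. Triplicates per concentration; IC50 derived.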
As to `O=C1NC(=O)/C(=C/c2ccc(OCc3ccc4c(c3)OCO4)c(Cl)c2)S1`, the IC50 was determined as 0.193 µM. With `O=C1NC(=O)/C(=C/c2ccc(OCCc3ccc([N+](=O)[O-])o3)c(Cl)c2)S1`, the IC50 is 0.123 µM. In the case of `O=C1NC(=O)/C(=C/c2ccc(OCCCCc3ccccc3)cc2Cl)S1`, the IC50 worked out at 0.081 µM. For `O=C1NC(=O)/C(=C/c2ccc(OCC3CCCC3)c(Cl)c2)S1`, the IC50 stood at 0.011 µM. Turning to `Cc1ncsc1CCOc1ccc(/C=C2\SC(=O)NC2=O)cc1Cl`, the IC50 is 5.17 µM.

For `O=C1NC(=O)/C(=C/c2ccc(Oc3cccc(/C=C/[N+](=O)[O-])c3)c(Cl)c2)S1`, the IC50 worked out at 0.059 µM. With `O=C1NC(=O)/C(=C/c2ccc(OC(=O)c3cccs3)c(Cl)c2)S1`, the IC50 was 0.264 µM. Take `CCc1ccc(CCOc2ccc(/C=C3\SC(=O)NC3=O)cc2Cl)nc1`: the IC50 was found to be 2.08 µM. `O=C1NC(=O)/C(=C/c2ccc(Oc3cccc([N+](=O)[O-])c3)c(Cl)c2)S1`: the IC50 amounted to 0.1 µM.

In the case of `CC(Oc1ccc(/C=C2\SC(=O)NC2=O)cc1Cl)C1CC1` (stereo unspecified), the IC50 is 0.132 µM.

With `O=C1NC(=O)/C(=C/c2ccc(Oc3cccc4c3CCCC4=O)c(Cl)c2)S1`, the IC50 amounted to 0.071 µM. Same read-out and setting: for `O=C1NC(=O)/C(=C/c2ccc(OCC3CCC3)c(Cl)c2)S1` the value was 0.009 µM; for `O=C1NC(=O)/C(=C/c2ccc(OCCC3CCCC3)cc2Cl)S1`, 0.042 µM; for `O=C1NC(=O)/C(=C/c2ccc(OCc3ccc([N+](=O)[O-])cc3)c(Cl)c2)S1`, 0.93 µM. Consider `O=C1N=C(O)S/C1=C\c1ccc(OCCC2CCCCC2)cc1Cl`, for which the IC50 was found to be 0.013 µM. In the case of `O=C1NC(=O)/C(=C/c2ccc(OCCOC3CCCCC3)c(Cl)c2)S1`, the IC50 turned out to be 0.02 µM. Consider `C=C(C)C1CCC(COc2ccc(/C=C3\SC(=O)NC3=O)cc2Cl)CC1` (stereo unspecified), for which the 50% inhibitory concentration (IC50) worked out at 0.075 µM. As to `O=C1NC(=O)/C(=C/c2ccc(OCCOC3CCCCC3)cc2Cl)S1`, the IC50 amounted to 0.211 µM. Still for that read-out and setting: for `CC(C)OCCOc1ccc(/C=C2\SC(=O)NC2=O)c(Cl)c1` the value was 1.05 µM; for `O=C1NC(=O)/C(=C/c2ccc(OCc3ccc([N+](=O)[O-])cc3)cc2Cl)S1`, 4.54 µM. Take `O=C1NC(=O)/C(=C/c2ccc(OCCc3ccccn3)c(Cl)c2)S1`: the IC50 was 4.44 µM. The same measure, in the same setting: the result for `O=C1NC(=O)/C(=C/c2ccc(OCC3CC4CCC3C4)c(Cl)c2)S1` (stereo unspecified) reads 0.165 µM.

In the next assay the target is T1, 15-hydroxyprostaglandin dehydrogenase [NAD(+)] (Homo sapiens). Briefly: Inhibition of 15-PGDH in IL-1beta-stimulated human A549 cells assessed as increase in PGE2 level after 5 hrs by enzyme immunoassay. In kind it is cell-based.
Details: not given
Put shortly: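 IL-1β-stimulated A549 cells (RPMI, 10% heat-inactivated FBS, 5% CO₂, 37 °C) exposed to inhibitors at various concentrations for 5 h. PGE₂ in the collected medium quantified by enzyme immunoassay.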
`O=C1N=C(O)S/C1=C\c1ccc(OCCCCc2ccccc2)c(Cl)c1`: the inhibition result was “Dose-dependent effect”. On to `O=C1N=C(O)S/C1=C\c1ccc(OCCc2ccccc2)c(Cl)c1`, for which the inhibition entry was “Dose-dependent effect”.

For the molecule `O=C1N=C(O)S/C1=C\c1ccc(OCCCc2ccccc2)c(Cl)c1`, the inhibition result was “Dose-dependent effect”.

Regarding `O=C1N=C(O)S/C1=C\c1ccc(OCc2ccccc2)c(Cl)c1`, the inhibition entry was “Dose-dependent effect”.

For a further assay the target is unchanged. In words: Inhibition of 15-PGDH in IL-1beta-stimulated human A549 cells assessed as increase in PGE2 level at 5 uM after 5 hrs by enzyme immunoassay relative to control. In kind it is cell-based. The conditions noted are these: in the assay text read “after 12 hrs” for “after 5 hrs”. Put shortly: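 A549 cells seeded at 5×10^5 per well, incubated overnight in RPMI with FBS and antibiotic at 37 °C, 5% CO₂, then treated with inhibitor at 5 μM. Medium collected (text gives 5 h in one passage, 12 h in methods). PGE₂ measured by kit enzyme immunoassay and compared with untreated control. Three independent experiments.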
On to `O=C1N=C(O)S/C1=C\c1ccc(OCCCCc2ccccc2)c(Cl)c1`, for which the inhibition result was “Active”. On the same count and under the same terms, for `O=C1N=C(O)S/C1=C\c1ccc(OCCCc2ccccc2)c(Cl)c1` the value was “Active”; for `O=C1N=C(O)S/C1=C\c1ccc(OCc2ccccc2)c(Cl)c1`, “Active”.

Values taken from ChEMBL document CHEMBL2413000, “Control of the intracellular levels of prostaglandin E₂ through inhibition of the 15-hydroxyprostaglandin dehydrogenase for wound healing” (Bioorg Med Chem, 2013).
